Test results published in ChEMBL document CHEMBL3856258, “Phosphonate-based irreversible inhibitors of human γ-glutamyl transpeptidase (GGT). GGsTop is a non-toxic and highly selective inhibitor with critical electrostatic interaction with an active-site residue Lys562 for enhanced inhibitory activity” (Bioorg Med Chem, 2016).
Activity calls are given as the source filed them. The rule behind the calls is not given here.

How the values were obtained:
[1] = Cytotoxicity against CHL cells assessed as structural aberrations at 3300 ug/ml after 24 hrs by Giemsa-staining-based microscopic analysis; type: toxicity, cell-based, Cricetulus griseus; conditions: chinese hamster
Salmonella typhimurium [2] = assay: Genotoxicity in Salmonella typhimurium TA1537 assessed as number of revertant colonies per plate at 556 ug/plate after 20 mins in presence of S9 fraction by Ames test (reference value: 15); type: toxicity, organism-based; conditions: salmonella enterica subsp. enterica serovar typhimurium
Salmonella typhimurium [3] = assay: Genotoxicity in Salmonella typhimurium TA1537 assessed as number of revertant colonies per plate at 61.7 ug/plate after 20 mins in absence of S9 fraction by Ames test (reference value: 9); type: toxicity, organism-based; conditions: salmonella enterica subsp. enterica serovar typhimurium
Salmonella typhimurium [4] = assay: Genotoxicity in Salmonella typhimurium TA1535 assessed as number of revertant colonies per plate at 61.7 ug/plate after 20 mins in presence of S9 fraction by Ames test (reference value: 13); type: toxicity, organism-based; conditions: salmonella enterica subsp. enterica serovar typhimurium
Homo sapiens = organism: Homo sapiens; assay: Irreversible inhibition of human GGT using gamma-Glu-AMC as substrate assessed as association rate constant by […] analysis
How it was run: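 The enzyme source was a commercial human GGT preparation carrying bovine serum albumin as stabilizer (GGT <1% of protein). Hydrolytic activity was followed with γ-Glu-AMC as substrate. Irreversible inactivation was expressed as kon, the second-order rate constant for the inhibitor–enzyme reaction.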

[5] = Cytotoxicity against CHL cells assessed as number of cells with numerical aberrations at 1650 ug/ml after 24 hrs by Giemsa staining-based microscopic analysis relative to control; type: toxicity, cell-based, Cricetulus griseus; conditions: chinese hamster
[6] = Cytotoxicity against CHL cells assessed as growth rate at 211 ug/ml preincubated for 6 hrs followed by 18 hrs incubation in fresh medium in absence of S9 fraction by MTT assay relative to control; type: toxicity, cell-based, Cricetulus griseus; conditions: chinese hamster, read-out: Activity
Salmonella typhimurium [7] = assay: Genotoxicity in Salmonella typhimurium TA1537 assessed as number of revertant colonies per plate at 20.6 ug/plate after 20 mins in absence of S9 fraction by Ames test (reference value: 9); type: toxicity, organism-based; conditions: salmonella enterica subsp. enterica serovar typhimurium
Escherichia coli [8] = assay: Genotoxicity in Escherichia coli WP2uvrA assessed as number of revertant colonies per plate at 1667 ug/plate after 20 mins in presence of S9 fraction by Ames test (reference value: 26); type: toxicity; conditions: s9, 20 min
[9] = Cytotoxicity against CHL cells assessed as growth rate at 1320 ug/ml preincubated for 6 hrs followed by 18 hrs incubation in fresh medium in presence of S9 fraction by MTT assay relative to control; type: toxicity, cell-based, Cricetulus griseus; conditions: chinese hamster, read-out: Activity
[10] = tested on: Gamma-glutamyltranspeptidase 1 (Homo sapiens); assay: Inhibition of human wild-type N-terminal truncated GGT expressed in baculovirus infected High Five cells at 1 mM using gamma-Glu-PNA as substrate after 1 min by spectrophotometric method; conditions: BTI-TN-5B1-4
[11] = tested on: Glutathione hydrolase 1 proenzyme (Homo sapiens), P19440 [K562S]; assay: Inhibition of human GGT K562S mutant expressed in baculovirus infected High Five cells assessed as residual activity up to 1 mM using gamma-Glu-PNA as substrate after 5 mins by spectrophotometric method relative to control; conditions: BTI-TN-5B1-4
How it was run: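 Soluble N-terminal-truncated (Δ1–27) GGT was secreted by baculovirus-infected High Five cells (4 d, 27 °C) and purified from the medium on Con A and Q Sepharose. Activity was measured in 100 mM Tris-HCl pH 8.0 with 1 mM γ-Glu-PNA and 20 mM Gly-Gly at 37 °C, reading p-nitroaniline release continuously at 410 nm.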

Salmonella typhimurium [12] = assay: Genotoxicity in Salmonella typhimurium TA1535 assessed as number of revertant colonies per plate at 20.6 ug/plate after 20 mins in presence of S9 fraction by Ames test (reference value: 13); type: toxicity, organism-based; conditions: salmonella enterica subsp. enterica serovar typhimurium
[13] = Cytotoxicity against CHL cells assessed as chromatid gap at 3300 ug/ml preincubated for 6 hrs followed by 18 hrs incubation in fresh medium in presence of S9 fraction by Giemsa-staining-based microscopic analysis; type: toxicity, cell-based, Cricetulus griseus; conditions: chinese hamster
Salmonella typhimurium [14] = assay: Genotoxicity in Salmonella typhimurium TA100 assessed as number of revertant colonies per plate at 556 ug/plate after 20 mins in presence of S9 fraction by Ames test (reference value: 142); type: toxicity, organism-based; conditions: salmonella enterica subsp. enterica serovar typhimurium
[15] = Cytotoxicity against CHL cells assessed as number of cells with numerical aberrations at 1650 ug/ml preincubated for 6 hrs followed by 18 hrs incubation in fresh medium in absence of S9 fraction by Giemsa-staining-based microscopic analysis relative to control; type: toxicity, cell-based, Cricetulus griseus; conditions: chinese hamster
Salmonella typhimurium [16] = assay: Genotoxicity in Salmonella typhimurium TA98 assessed as number of revertant colonies per plate at 185 ug/plate after 20 mins in presence of S9 fraction by Ames test (reference value: 26); type: toxicity, organism-based; conditions: salmonella enterica subsp. enterica serovar typhimurium
[17] = Cytotoxicity against CHL cells assessed as chromatid gap at 825 ug/ml after 24 hrs by Giemsa-staining-based microscopic analysis; type: toxicity, cell-based, Cricetulus griseus; conditions: chinese hamster
Salmonella typhimurium [18] = assay: Genotoxicity in Salmonella typhimurium TA100 assessed as number of revertant colonies per plate at 5000 ug/plate after 20 mins in presence of S9 fraction by Ames test (reference value: 142); type: toxicity, organism-based; conditions: salmonella enterica subsp. enterica serovar typhimurium
Salmonella typhimurium [19] = assay: Genotoxicity in Salmonella typhimurium TA1537 assessed as number of revertant colonies per plate at 1667 ug/plate after 20 mins in presence of S9 fraction by Ames test (reference value: 15); type: toxicity, organism-based; conditions: salmonella enterica subsp. enterica serovar typhimurium
[20] = Hydrolytic stability of compound in D2O at pH >8.5 by 31P NMR spectroscopy; type: physicochemical
[21] = Cytotoxicity against CHL cells assessed as number of cells with numerical aberrations at 1650 ug/ml preincubated for 6 hrs followed by 18 hrs incubation in fresh medium in presence of S9 fraction by Giemsa staining-based microscopic analysis relative to control; type: toxicity, cell-based, Cricetulus griseus; conditions: chinese hamster
[22] = Cytotoxicity against CHL cells assessed as chromatid gap at 1650 ug/ml preincubated for 6 hrs followed by 18 hrs incubation in fresh medium in presence of S9 fraction by Giemsa-staining-based microscopic analysis; type: toxicity, cell-based, Cricetulus griseus; conditions: chinese hamster
[23] = Cytotoxicity against CHL cells assessed as growth rate at 13.5 ug/ml preincubated for 6 hrs followed by 18 hrs incubation in fresh medium in absence of S9 fraction by MTT assay relative to control; type: toxicity, cell-based, Cricetulus griseus; conditions: chinese hamster, read-out: Activity
Salmonella typhimurium [24] = assay: Genotoxicity in Salmonella typhimurium TA1535 assessed as number of revertant colonies per plate at 20.6 ug/plate after 20 mins in absence of S9 fraction by Ames test (reference value: 15); type: toxicity, organism-based; conditions: salmonella enterica subsp. enterica serovar typhimurium
Salmonella typhimurium [25] = assay: Genotoxicity in Salmonella typhimurium TA98 assessed as number of revertant colonies per plate at 20.6 ug/plate after 20 mins in absence of S9 fraction by Ames test (reference value: 21); type: toxicity, organism-based; conditions: salmonella enterica subsp. enterica serovar typhimurium
Escherichia coli [26] = assay: Genotoxicity in Escherichia coli WP2uvrA assessed as number of revertant colonies per plate at 5000 ug/plate after 20 mins in presence of S9 fraction by Ames test (reference value: 26); type: toxicity; conditions: s9, 20 min
[27] = Cytotoxicity against CHL cells assessed as growth rate at 211 ug/ml after 24 hrs in absence of S9 fraction by MTT assay relative to control; type: toxicity, cell-based, Cricetulus griseus; conditions: chinese hamster, read-out: Activity
Salmonella typhimurium [28] = assay: Genotoxicity in Salmonella typhimurium TA98 assessed as number of revertant colonies per plate at 61.7 ug/plate after 20 mins in absence of S9 fraction by Ames test (reference value: 21); type: toxicity, organism-based; conditions: salmonella enterica subsp. enterica serovar typhimurium
Salmonella typhimurium [29] = assay: Genotoxicity in Salmonella typhimurium TA98 assessed as number of revertant colonies per plate at 5000 ug/plate after 20 mins in absence of S9 fraction by Ames test (reference value: 21); type: toxicity, organism-based; conditions: salmonella enterica subsp. enterica serovar typhimurium

Chain of Glutathione hydrolase 1 proenzyme (Homo sapiens), P19440 [K562S] (P19440 whole entry K562S, the tested form may be a part): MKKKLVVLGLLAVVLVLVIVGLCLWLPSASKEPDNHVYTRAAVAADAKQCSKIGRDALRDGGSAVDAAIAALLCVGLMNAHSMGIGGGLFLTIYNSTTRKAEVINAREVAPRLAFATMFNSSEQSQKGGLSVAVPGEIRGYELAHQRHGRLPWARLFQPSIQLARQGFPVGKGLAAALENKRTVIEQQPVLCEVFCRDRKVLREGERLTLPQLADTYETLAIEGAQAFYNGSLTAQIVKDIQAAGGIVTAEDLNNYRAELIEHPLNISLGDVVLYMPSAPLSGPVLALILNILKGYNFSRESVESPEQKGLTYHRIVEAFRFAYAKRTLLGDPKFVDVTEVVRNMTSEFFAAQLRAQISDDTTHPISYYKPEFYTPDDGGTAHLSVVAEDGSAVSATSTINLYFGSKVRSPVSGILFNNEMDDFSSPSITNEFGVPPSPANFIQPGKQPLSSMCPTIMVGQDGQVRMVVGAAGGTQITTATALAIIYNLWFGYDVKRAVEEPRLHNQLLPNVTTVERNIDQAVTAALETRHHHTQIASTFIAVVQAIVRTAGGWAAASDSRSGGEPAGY

Work on COP(=O)(CCC(N)C(=O)O)Oc1cccc(CC(=O)O)c1 (stereo not given) yielded an Activity [1] of 1%, an Activity (Salmonella typhimurium [2]) of 16 and an Activity (Salmonella typhimurium [3]) of 12. The Activity (Salmonella typhimurium [4]) was 9, the K (Homo sapiens) was 51 M⁻¹ s⁻¹ and the Activity [5] was 0%. The viability at 18 h, 211 ug/ml [6] was 101%, the Activity (Salmonella typhimurium [7]) was 9 and the Activity (Escherichia coli [8]) was 23. For the same compound, the viability at 18 h, 1320 ug/ml [9] was 95.7%, the inhibition [10] was “Active” and the Activity [11] was over 80%. The Activity (Salmonella typhimurium [12]) was 11, the Activity [13] was 0% and the Activity (Salmonella typhimurium [14]) was 129. It also gave an Activity [15] of 0%, an Activity (Salmonella typhimurium [16]) of 34 and an Activity [17] of 0%. For the same compound, the Activity (Salmonella typhimurium [18]) was 125, the Activity (Salmonella typhimurium [19]) was 18 and the Stability [20] was “Unstable”. It also gave an Activity [21] of 0%, an Activity [22] of 1% and a viability at 18 h, 13.5 ug/ml [23] of 100%. It also gave an Activity (Salmonella typhimurium [24]) of 15, an Activity (Salmonella typhimurium [25]) of 21 and an Activity (Escherichia coli [26]) of 34. For the same compound, the viability at 24 h, 211 ug/ml [27] was 98.2%, the Activity (Salmonella typhimurium [28]) was 23 and the Activity (Salmonella typhimurium [29]) was 24.
